Compound activity (PubChem BioAssay)
A selection: hits, their analogues and other compounds. The true share with any hit is near 2.7%.
PAFAH1B2 FP inh: PAFAH1B2 enzyme inhibitors, primary screen, biochemical, fluorescence polarization, human | Platelet-activating factor acetylhydrolase IB subunit alpha2 (Homo sapiens), P68402 | recombinant PAFAH1B2, FP-rhodamine activity probe | inhibition, % at 3.39 µM | actives 1.2% (n = 340,000);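 active = inhibition above the mean of all tested compounds plus 3 SD, cut at about 24% in these data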;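 note: 0% = enzyme with DMSO and 100% = wells lacking PAFAH1B2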
Target sequence (P68402 whole entry, looked up): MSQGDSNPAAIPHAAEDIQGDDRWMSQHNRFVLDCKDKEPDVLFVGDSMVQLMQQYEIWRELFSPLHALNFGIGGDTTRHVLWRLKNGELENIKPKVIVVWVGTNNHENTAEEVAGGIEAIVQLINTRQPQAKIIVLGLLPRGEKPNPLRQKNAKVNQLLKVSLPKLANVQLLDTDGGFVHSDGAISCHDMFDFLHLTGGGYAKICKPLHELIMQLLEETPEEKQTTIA
PAFAH2 inh: PAFAH2 enzyme inhibitors, primary screen, biochemical, fluorescence polarization, human | recombinant PAFAH2, FP-rhodamine activity probe | inhibition, % at 3.39 µM | actives 0.99% (n = 340,000) | AID 492956, 2010;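 active = inhibition above the mean over all tested compounds plus 3 SD, cut at about 30% in these data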;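 note: inhibitors block probe labeling of enzyme so polarization drops; 0% = enzyme with DMSO and 100% = wells lacking PAFAH2 protein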
RBBP9 inh: human RBBP9 inhibitors, primary screen, biochemical, fluorescence polarization, FP-Rh probe, HTS; Serine hydrolase RBBP9 (Homo sapiens), O75884; actives 0.2% (n = 220,000); recombinant RBBP9; inhibition, % at 7.94 µM; AID 1515, 2009;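 active = inhibition above the campaign mean of all tested compounds plus 3 SD, cut at about 14% in these data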;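 note: plate controls were DMSO wells with RBBP9 for no effect and wells lacking RBBP9 protein for full effect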
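Material: RBBP9 protein. Amount: RBBP9 at 2.5 µM in dispensed solution, before mixing. Schedule: 30 min then 45 min, 25 °C. Medium: Tris buffer pH 8.0, NaCl, Pluronic. Measured by: fluorescence polarization. Measure: percent inhibition from mP, scaled between DMSO and no-protein wells. Replication: one well per compound.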
PAFAH1B3 FP inh: PAFAH1B3 enzyme inhibitors, primary screen, biochemical, fluorescence polarization, human | Platelet-activating factor acetylhydrolase IB subunit alpha1 (Homo sapiens), Q15102 | recombinant PAFAH1B3, FP-rhodamine probe | inhibition, % at 3.39 µM | actives 0.28% (n = 340,000) | AID 492972, 2010;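 active = inhibition above the screen-wide average of all tested compounds plus 3 SD, cut at about 25% in these data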;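 note: 0% = enzyme with DMSO only and 100% = wells lacking PAFAH1B3 protein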
pPAFAH FP inh: pPAFAH enzyme inhibitors, primary screen, biochemical, fluorescence polarization, human. Platelet-activating factor acetylhydrolase (Homo sapiens), Q13093. recombinant pPAFAH, FP-rhodamine probe fluorescence polarization. inhibition, % at 3.39 µM. actives 1.5% (n = 330,000);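 active = inhibition above the mean inhibition across the screen plus 3 SD, cut at about 25% in these data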;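 note: inhibitors block binding of the rhodamine activity-based probe so polarization drops; 0% = enzyme with DMSO and 100% = wells lacking pPAFAH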
Target sequence (Q13093 whole entry, looked up): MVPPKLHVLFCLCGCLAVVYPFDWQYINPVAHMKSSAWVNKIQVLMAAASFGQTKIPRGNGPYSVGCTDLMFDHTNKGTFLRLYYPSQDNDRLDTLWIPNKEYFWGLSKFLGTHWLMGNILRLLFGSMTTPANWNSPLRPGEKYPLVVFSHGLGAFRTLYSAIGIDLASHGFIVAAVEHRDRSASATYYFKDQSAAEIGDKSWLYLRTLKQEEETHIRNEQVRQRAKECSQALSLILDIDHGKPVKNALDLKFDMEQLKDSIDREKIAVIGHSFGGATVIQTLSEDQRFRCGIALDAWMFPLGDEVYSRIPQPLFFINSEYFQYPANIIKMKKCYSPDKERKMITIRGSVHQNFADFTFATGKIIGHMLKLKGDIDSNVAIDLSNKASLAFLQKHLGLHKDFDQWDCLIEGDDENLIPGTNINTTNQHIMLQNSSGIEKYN
The depositor's hits bear a star; x = no result given.

SMILES | PAFAH1B2 FP inh | PAFAH2 inh | RBBP9 inh | PAFAH1B3 FP inh | pPAFAH FP inh
Nc1cc(S(=O)(=O)Nc2ccccc2Cl)ccc1N1CCOCC1 | 0.6 | 6.8 | -9.3 | 11.1 | 3.7
S=C(Nc1ccc(Oc2ccccc2)cc1)N1CCOCC1 | 93.2* | 127.1* | x | 115.1* | 6.9
O=[N+]([O-])c1cc(-n2cnnn2)ccc1N1CCC(Cc2ccccc2)CC1 | 6.2 | -0.1 | -1.2 | 2.9 | 27.9*
COc1ccc(N(CC(=O)NCc2ccncc2)S(=O)(=O)c2ccccc2[N+](=O)[O-])c(OC)c1 | 1.7 | -6.2 | 2.0 | 1.4 | -2.2
CCCCNc1c(-c2cccc(-c3ccc(OC)cc3)c2)nc2ccc(C)cn12 | 3.5 | -7.8 | x | 1.9 | 25.4*
COc1ccccc1C(=O)ON=C1c2ccccc2-c2ccccc21 | 1.1 | 57.0* | -11.9 | 4.0 | 29.2*
COc1cc(/C=C2\SC(=S)N(CCCCC(=O)O)C2=O)ccc1OS(=O)(=O)c1ccc(C)cc1 | 30.1* | 9.2 | x | 2.8 | 12.9
CC1C/C(=N\NC(=O)c2ccc(NS(=O)(=O)c3ccc(Br)cc3)cc2)CC(C)(C)C1 (stereo unspecified) | 25.5* | 13.7 | -6.4 | -10.4 | 17.8
CCCCn1c(N)c(N(CC(C)C)C(=O)C2=NN(c3cc(C)ccc3C)C(=O)CC2)c(=O)[nH]c1=O | 0.4 | 1.6 | x | -1.8 | -3.7
Cc1cc(C)cc(CC(Cc2nc3ccccc3[nH]2)c2nc3ccccc3[nH]2)c1 (stereo unspecified) | -3.8 | -14.8 | -7.2 | -1.7 | -2.6
COc1ccc(Nc2nc(N)c(C(=O)c3ccc(OC)cc3)s2)cc1 | 5.7 | 6.4 | x | -19.4 | 26.0*
CC(C)(C)SCCNS(=O)(=O)c1ccc(Cl)cc1 | x | x | 3.2 | x | 31.1*
COc1ccc(OCc2nc3c4cc(OC)c(OC)cc4nc(=S)n3[nH]2)cc1 | -10.6 | 6.8 | -3.5 | 5.5 | 16.2
Cc1ccsc1C(=O)N1CCN(c2ccccn2)CC1 | -0.9 | 2.7 | x | 3.8 | 0.2
O=C(CC1Oc2ccccc2NC1=O)NCCCN1CCN(C2CCCCC2)CC1 (stereo unspecified) | 0.5 | -5.5 | 3.1 | 6.6 | 4.1
COc1ccccc1CNC(=O)c1nccnc1CO | 2.7 | 12.4 | x | 6.7 | x
Cc1ccc(CS(=O)(=O)CCC(=O)NCc2ccccc2Cl)cc1 | 7.9 | -5.5 | x | 5.6 | 29.4*
N=C1C(c2nc3ccccc3s2)=C(O)CN1Cc1ccccc1 | 0.0 | 4.3 | -9.5 | 11.8 | 3.6
CC1=C(C(=O)OC2CCCCCCC2)C(c2ccc(O)cc2)NC(=O)N1 (stereo unspecified) | 24.9* | 5.8 | -3.9 | 6.2 | 0.6
CCn1c(COc2ccccc2C)nnc1SCC(=O)NCc1ccccc1 | 1.7 | -0.1 | -2.1 | 3.5 | 3.2
CN(CC(=O)Nc1ccc(F)cc1)C(=O)c1cc(-c2ccco2)nc2ccccc12 | 3.3 | 6.4 | x | -3.2 | 27.1*
CC(=O)c1ccc(N2CCN(C(=O)/C=C/c3ccc(S(=O)(=O)N4CCOCC4)cc3)CC2)cc1 | 2.0 | 0.0 | -7.3 | -0.1 | 32.5*
Cc1onc(-c2ccccc2)c1C(=O)Nc1sc2c(c1C#N)CCC2 | 1.0 | 16.6 | -7.5 | 9.2 | 27.4*
COc1cc(=O)oc(-c2ccccc2)c1C(C)=O | 2.8 | -1.0 | x | 11.5 | -1.4
Nc1nc(C2CCCCC2)cs1 | 57.6* | -1.2 | -1.2 | 6.8 | -0.5
SMILES | PAFAH1B2 FP inh | PAFAH2 inh | RBBP9 inh | PAFAH1B3 FP inh | pPAFAH FP inh
Cc1cc(-c2onc(C)c2C(=O)Oc2ccc(Cl)cc2)no1 | 7.8 | -3.0 | -6.4 | 1.9 | -2.0
O=C(NNC(=O)c1ccccc1Cl)c1cccs1 | 1.6 | -1.4 | -5.8 | 6.8 | -1.8
O=S(=O)(NC1C2CC3CC(C2)CC1C3)c1ccccc1 (stereo unspecified) | 25.7* | 7.6 | x | 4.7 | 1.7
COc1ccc(OC)c(CCNC(=O)c2ccc(CS(=O)(=O)c3ccc(Br)cc3)o2)c1 | 27.1* | 7.4 | -0.3 | 7.2 | 2.9
COc1ccc(CCC(=O)Nc2ccc(N3CCOCC3)c(S(=O)(=O)Nc3ccc(OC)cc3)c2)cc1 | 5.0 | 0.7 | x | -3.8 | x
CCCc1ccc(OCc2ccc(C(=O)N3CCSCC3)o2)cc1 | 0.8 | -3.6 | x | 8.6 | 24.6*
CCCCC1OC23CCCCC2C(C#N)(C(=N)O3)C1(C#N)C#N (stereo unspecified) | 30.5* | 36.3* | -15.7 | 26.2* | 5.5
O=Cc1cccc(OC(=O)/C=C/c2ccco2)c1 | 4.8 | 15.4 | x | 9.0 | 29.6*
Brc1ccc(CSc2nnc(-c3ccco3)o2)cc1 | 26.5* | -5.0 | -3.6 | 0.6 | 4.2
O=C(O)c1ccc(Cl)c(S(=O)(=O)NCC2CCCO2)c1 (stereo unspecified) | -1.2 | -10.4 | -1.6 | -0.1 | -0.8
CC(OC(=O)c1ccc(NC(=O)CC#N)cc1)C(=O)Nc1ccc(Oc2ccccc2)cc1 (stereo unspecified) | -19.2 | -34.8 | x | -30.5 | 14.2
O=C(NCCCNc1ccc(C(F)(F)F)cc1[N+](=O)[O-])c1ccc(Cl)cc1 | 29.4* | -2.3 | 11.4 | 6.0 | 9.7
COc1ccc([C@@H]2CC=C(C(=O)O)[C@H](c3ccccc3)N2S(=O)(=O)c2ccc(C)cc2)cc1OC | 5.0 | 0.1 | x | 7.2 | -0.7
COc1ccc(NC(=O)CSc2ccc3c4c(cccc24)C(=O)c2ccccc2-3)cc1 | 1.9 | 3.0 | -1.3 | 0.2 | 2.2
O=C(COC(=O)c1ccc(O)cc1O)NC1CCS(=O)(=O)C1 (stereo unspecified) | 0.0 | 9.0 | -3.3 | 0.0 | 1.0
COc1ccc(S(=O)(=O)Nc2ccccc2OC)cc1N=Nc1c(O)[nH]c(=S)[nH]c1=O | 6.9 | 15.0 | x | 6.0 | 26.1*
COC(=O)c1cc(C(=O)OCC(=O)NC2CCCC2)cc([N+](=O)[O-])c1 | 2.5 | -0.2 | x | 3.4 | 13.5
N=C1C(c2nc(-c3ccc(F)cc3)cs2)=C(O)CN1CCCN1CCOCC1 | 6.4 | 38.1* | -6.8 | 6.8 | 9.6
C[C@H](OC(=O)NCc1ccc(C(F)(F)F)cc1)[C@@H]1O[C@@]2(C)CCC[C@@H]1O2 | 25.0* | 0.2 | x | -0.7 | -1.6
CC1(C)CC(=O)C=C(c2cccs2)C1 | 7.2 | -2.1 | x | -0.6 | 0.9
N/C(=N\OC(=O)C1CCCCC1)c1ccc(Br)cc1 | 6.0 | 3.4 | x | 13.7 | -1.7
CCCCCCCCOc1ccc(C2OC34CCCCC3C(C#N)(C#N)C2(C#N)C(=N)O4)cc1 (stereo unspecified) | 27.2* | 33.8* | -6.7 | 22.0 | 29.9*
O=C(NCCSc1ccc(Br)cc1)c1ccc2nc[nH]c2c1 | 46.8* | 1.5 | x | 16.9 | 29.5*
Cc1ccccc1C(=O)c1cccn1CC(=O)NCc1cccc(Cl)c1 | 8.4 | 10.0 | x | 0.4 | 6.4
Cc1ccc(N(CC(=O)Nc2c(C)n(C)n(-c3ccccc3)c2=O)S(C)(=O)=O)c(C)c1 | 1.3 | 3.7 | -3.4 | 4.3 | 4.3
